One block for each compound: values may come before it.
Key:
[1] = species on record: Homo sapiens; test: Inhibitory activity against aggregation of human platelets; assay type: functional, organism-based
In short: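 Human platelets were gel-filtered from PRP on Sepharose 2B and used at 3 × 10⁸ platelets/mL with 1 mg/mL fibrinogen. Compounds were added at 37 °C 2 min before activation with 10 µM ADP, with stirring at 1000 rpm at 37 °C. Aggregation was read as the maximal increase in light transmittance. IC50 is the mean over GFP from two to six donors.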

[2] = Oral bioavailability in dog; assay type: ADME, organism-based, Canis lupus familiaris; conditions: in vivo
In short: (§1)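 Conscious dogs received compound intravenously and orally, and blood was sampled over time for plasma. Active plasma equivalents were measured by bioassay as inhibition of ¹²⁵I-fibrinogen binding to isolated, immobilized GPIIb/IIIa. Kinetic data points are means from four dogs.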

[3] = biological target: T1, Integrin alpha-IIb/beta-3 (Homo sapiens, UniProt P05106+P08514); test: Inhibition of [125I]fibrinogen binding to ADP-activated human gel filtered platelets
T1 sequence (P05106 27-788 limits assumed): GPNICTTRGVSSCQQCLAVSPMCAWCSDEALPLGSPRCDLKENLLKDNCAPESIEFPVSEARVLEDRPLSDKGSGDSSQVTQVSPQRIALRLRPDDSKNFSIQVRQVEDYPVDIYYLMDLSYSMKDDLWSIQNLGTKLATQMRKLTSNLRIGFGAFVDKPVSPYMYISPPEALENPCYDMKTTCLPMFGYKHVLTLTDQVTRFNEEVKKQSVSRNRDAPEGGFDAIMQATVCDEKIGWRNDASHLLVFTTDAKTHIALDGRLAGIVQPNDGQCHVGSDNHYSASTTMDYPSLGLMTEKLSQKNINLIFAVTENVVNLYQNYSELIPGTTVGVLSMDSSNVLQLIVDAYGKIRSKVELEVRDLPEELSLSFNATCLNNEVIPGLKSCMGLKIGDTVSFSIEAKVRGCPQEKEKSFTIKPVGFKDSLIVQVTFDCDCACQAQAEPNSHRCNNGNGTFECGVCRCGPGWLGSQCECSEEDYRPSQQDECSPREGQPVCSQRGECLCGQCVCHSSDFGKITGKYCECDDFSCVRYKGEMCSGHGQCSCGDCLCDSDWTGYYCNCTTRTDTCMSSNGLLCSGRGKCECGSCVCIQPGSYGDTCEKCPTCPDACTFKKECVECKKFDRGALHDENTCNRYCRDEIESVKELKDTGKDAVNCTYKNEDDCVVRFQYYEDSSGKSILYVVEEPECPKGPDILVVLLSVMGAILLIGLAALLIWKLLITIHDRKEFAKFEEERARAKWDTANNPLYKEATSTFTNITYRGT
T1 sequence (P08514 32-887 limits assumed): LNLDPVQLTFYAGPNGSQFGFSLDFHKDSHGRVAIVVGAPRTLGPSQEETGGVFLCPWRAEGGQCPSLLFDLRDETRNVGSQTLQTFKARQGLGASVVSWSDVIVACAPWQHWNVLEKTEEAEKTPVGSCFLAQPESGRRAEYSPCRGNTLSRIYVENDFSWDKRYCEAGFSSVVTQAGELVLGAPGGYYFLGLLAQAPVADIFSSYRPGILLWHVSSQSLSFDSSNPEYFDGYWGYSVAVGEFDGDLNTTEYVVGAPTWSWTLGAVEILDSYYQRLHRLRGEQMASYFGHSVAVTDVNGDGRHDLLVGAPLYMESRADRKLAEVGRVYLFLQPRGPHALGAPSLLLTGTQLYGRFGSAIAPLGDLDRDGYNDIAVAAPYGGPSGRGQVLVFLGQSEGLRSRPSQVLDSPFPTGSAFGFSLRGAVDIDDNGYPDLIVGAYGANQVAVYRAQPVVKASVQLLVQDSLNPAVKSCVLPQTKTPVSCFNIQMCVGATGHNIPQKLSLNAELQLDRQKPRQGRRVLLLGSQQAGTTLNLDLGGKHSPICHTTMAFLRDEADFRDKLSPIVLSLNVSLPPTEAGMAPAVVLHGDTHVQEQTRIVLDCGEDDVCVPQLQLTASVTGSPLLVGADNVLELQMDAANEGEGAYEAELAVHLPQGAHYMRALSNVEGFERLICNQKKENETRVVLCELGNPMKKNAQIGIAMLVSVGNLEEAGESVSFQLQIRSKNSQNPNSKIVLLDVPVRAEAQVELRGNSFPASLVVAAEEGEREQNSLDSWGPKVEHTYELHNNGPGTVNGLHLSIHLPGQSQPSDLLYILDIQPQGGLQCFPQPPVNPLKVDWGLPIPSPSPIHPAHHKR
T1 sequence (P08514 891-1039 limits assumed): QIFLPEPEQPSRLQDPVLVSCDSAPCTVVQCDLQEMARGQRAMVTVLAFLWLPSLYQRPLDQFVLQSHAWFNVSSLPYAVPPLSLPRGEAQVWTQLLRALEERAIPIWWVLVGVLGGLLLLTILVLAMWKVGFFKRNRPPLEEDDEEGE

[4] = species on record: Canis familiaris; test: Inhibitory activity against dog platelet aggregation in GFP; assay type: functional, organism-based; conditions: Canis lupus familiaris
[5] = biological target: T1, Integrin alpha-IIb/beta-3; test: Inhibition of [125I]fibrinogen binding to isolated GPIIb/IIIa; assay type: protein-complex assay
[6] = species on record: Homo sapiens; test: Inhibitory activity against platelet rich plasma; assay type: functional, organism-based
[7] = Half life from dog blood after intravenous administration at a dose of 0.3 mg/kg Expt-2; assay type: ADME, organism-based, Canis lupus familiaris; design: dose 0.3 mg/kg, route intravenous; in short: as §1
[8] = Half life from dog blood after oral administration at a dose of 3 mg/kg Expt-2; assay type: ADME, organism-based, Canis lupus familiaris; design: dose 3 mg/kg, route oral; in short: as §1
[9] = Half life from dog blood after oral administration at a dose of 3 mg/kg Expt-1; assay type: ADME, organism-based, Canis lupus familiaris; design: dose 3 mg/kg, route oral; in short: as §1
[10] = Half life from dog blood after intravenous administration at a dose of 0.3 mg/kg Expt-1; assay type: ADME, organism-based, Canis lupus familiaris; design: dose 0.3 mg/kg, route intravenous; in short: as §1

SMILES: N=C(N)NCCC[C@@H]1NC(=O)N(CC(=O)N[C@@H](CC(=O)O)C(=O)N[C@H](C(=O)O)c2ccccc2)C1=O
IC50 [1]: 900 nM

SMILES: N=C(N)NCCC[C@@H]1NC(=O)N(CC(=O)N[C@@H](CC(=O)O)C(=O)N[C@@H](CO)C(=O)O)C1=O
IC50 [1]: 10000 nM

SMILES: CC1(c2ccc(C(=N)N)cc2)NC(=O)N(CC(=O)NC(CC(=O)O)c2ccc3c(c2)OCO3)C1=O (stereo unspecified)
IC50 [1]: 80 nM

SMILES: CC1(c2ccc(C(=N)N)cc2)NC(=O)N(CC(=O)NC(CC(=O)O)c2cccnc2)C1=O (stereo unspecified)
IC50 [1]: 100 nM

SMILES: CCOC(=O)C[C@H](NC(=O)CN1C(=O)N[C@@](C)(c2ccc(C(=N)N)cc2)C1=O)c1ccccc1 [CARAFIBAN]
half-life [7]: 0.8 h | bioavailability [2]: 42% | half-life [8]: 9.9 h | half-life [9]: 7.9 h | half-life [10]: 1.4 h

Second part, the compound after the results:

IC50 [1]: 200 nM | bioavailability [2]: 5%
SMILES: CC1(c2ccc(C(=N)N)cc2)NC(=O)N(CC(=O)NC(CC(=O)O)c2ccccc2)C1=O (stereo unspecified)

IC50 [1]: 6000 nM
SMILES: C[C@]1(c2ccc(C(=N)N)cc2)NC(=O)N(CC(=O)N[C@@H](CC(=O)O)c2ccccc2)C1=O

IC50 [1]: 5000 nM
SMILES: C[C@]1(c2ccc(C(=N)N)cc2)NC(=O)N(CC(=O)N[C@H](CC(=O)O)c2ccccc2)C1=O

Ki [3]: 9 nM | IC50 [1]: 20 nM | bioavailability [2]: 10% | IC50 [4]: 100 nM | Ki [5]: 0.17 nM | IC50 [6]: 100 nM
SMILES: C[C@@]1(c2ccc(C(=N)N)cc2)NC(=O)N(CC(=O)N[C@@H](CC(=O)O)c2ccccc2)C1=O

IC50 [1]: 50000 nM
SMILES: C[C@@]1(c2ccc(C(=N)N)cc2)NC(=O)N(CC(=O)N[C@H](CC(=O)O)c2ccccc2)C1=O

IC50 [1]: 300 nM
SMILES: CC1(c2ccc(C(=N)N)cc2)NC(=O)N(CC(=O)NC(CC(=O)O)c2cccc3ccccc23)C1=O (stereo unspecified)

From ChEMBL document CHEMBL1129321, “Discovery of an orally active non-peptide fibrinogen receptor antagonist” (J Med Chem, 1996)
